Measurements as given in ChEMBL document CHEMBL1143070, “Catechin gallates are NADP+-competitive inhibitors of glucose-6-phosphate dehydrogenase and other enzymes that employ NADP+ as a coenzyme” (Bioorg Med Chem, 2008).
Active and inactive are the calls of the source. The calls are words filed in the database; no cut-off is given here.

Assays:
3T3-L1 [1] = assay: Inhibition of G6PD-mediated NADPH production in mouse 3T3-L1 cells at above 100 umol/L; assay type: cell-based
Summary of the method: (§1)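 Fully differentiated 3T3-L1 adipocytes were lysed in NETN buffer and spun at 4 °C; supernatants were used at once. 1.0 µg protein was incubated at 30 °C with inhibitor (DMSO <0.2% v/v) in 0.1 mol/L Tris pH 7.5, 150 mmol/L NaCl, 6 mmol/L MgCl2, 0.5 mmol/L G6P, 0.5 mmol/L 6-phosphogluconate and 0.25 mmol/L NADP+. Total NADPH production was normalized to Bradford protein. Values are means of three independent experiments.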

3T3-L1 [2] = assay: (§2) Inhibition of G6PD-mediated NADPH production in mouse 3T3-L1 cells; assay type: cell-based; summary of the method: as §1
[3] = Inhibition of IDH
[4] = biological target: T1, Glucose-6-phosphate 1-dehydrogenase (Saccharomyces cerevisiae S288c, UniProt P11412); assay: Inhibition of yeast G6PD
T1 sequence (P11412 whole entry): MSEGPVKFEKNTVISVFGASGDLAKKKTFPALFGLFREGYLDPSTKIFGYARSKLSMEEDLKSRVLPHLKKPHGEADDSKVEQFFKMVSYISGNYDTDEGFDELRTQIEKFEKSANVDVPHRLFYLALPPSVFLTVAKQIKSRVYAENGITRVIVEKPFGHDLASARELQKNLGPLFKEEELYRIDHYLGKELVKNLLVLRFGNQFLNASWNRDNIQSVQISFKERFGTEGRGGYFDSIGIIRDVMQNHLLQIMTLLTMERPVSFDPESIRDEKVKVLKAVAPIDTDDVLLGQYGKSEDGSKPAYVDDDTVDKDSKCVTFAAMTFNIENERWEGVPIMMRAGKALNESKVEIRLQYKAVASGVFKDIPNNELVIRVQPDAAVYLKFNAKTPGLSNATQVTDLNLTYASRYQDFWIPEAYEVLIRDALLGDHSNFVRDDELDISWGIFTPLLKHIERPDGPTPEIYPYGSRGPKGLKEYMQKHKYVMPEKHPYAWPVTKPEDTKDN

[5] = biological target: 6-phosphogluconate dehydrogenase, decarboxylating (Saccharomyces cerevisiae) (UniProt P38720); assay: Inhibition of 6PGD
6-phosphogluconate dehydrogenase, decarboxylating (Saccharomyces cerevisiae), sequence (P38720 whole entry, looked up): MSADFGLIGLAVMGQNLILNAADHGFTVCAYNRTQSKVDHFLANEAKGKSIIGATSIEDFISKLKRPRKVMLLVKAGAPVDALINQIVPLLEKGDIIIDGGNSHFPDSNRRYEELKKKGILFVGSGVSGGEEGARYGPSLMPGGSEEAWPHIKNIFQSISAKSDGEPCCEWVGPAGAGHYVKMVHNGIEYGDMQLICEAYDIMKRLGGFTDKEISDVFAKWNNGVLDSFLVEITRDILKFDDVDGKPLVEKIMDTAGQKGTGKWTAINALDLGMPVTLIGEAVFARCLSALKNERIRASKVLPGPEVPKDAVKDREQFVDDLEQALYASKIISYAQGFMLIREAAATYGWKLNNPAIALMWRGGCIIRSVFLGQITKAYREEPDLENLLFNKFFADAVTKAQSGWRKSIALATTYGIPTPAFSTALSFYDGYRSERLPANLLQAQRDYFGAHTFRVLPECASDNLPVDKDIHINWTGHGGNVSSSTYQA

[6] = as §2; assay type: cell-based; summary of the method: as §1
3T3-L1 [7] = assay: Ratio of IC50 for yeast G6PD to IC50 for G6PD-mediated NADPH production in mouse 3T3-L1 cells; assay type: cell-based
Homo sapiens = assay: Plasma concentration in human at 50 mg, po; conditions: in vivo

Row | Compound | inhibition (3T3-L1 [1]) [%] | Activity (3T3-L1 [2]) | IC50 [3] [µM] | IC50 [4] [µM] | IC50 [5] [µM] | IC50 [6] [µM] | Ratio IC50 (3T3-L1 [7]) | concentration (Homo sapiens) [nM]
1 | C[C@]12CC[C@H](O)CC1=CC[C@@H]1[C@@H]2CC[C@]2(C)C(=O)CC[C@@H]12 | 40 |  |  |  |  |  |  | 
2 | Oc1cc(O)c2c(c1)O[C@H](c1ccc(O)c(O)c1)[C@H](O)C2 [(-)-EPICATECHIN] |  | inactive | > 1000 | > 1000 |  |  |  | 
3 | Oc1cc(O)c2c(c1)O[C@@H](c1ccc(O)c(O)c1)[C@H](O)C2 [(-)-CATECHIN] |  | inactive | > 1000 | > 1000 |  |  |  | 
4 | O=C(O[C@@H]1Cc2c(O)cc(O)cc2O[C@H]1c1cc(O)c(O)c(O)c1)c1cc(O)c(O)c(O)c1 [GALLOCATECHIN GALLATE] |  |  | 2.72 | 0.23 | 1.45 | 25 | 100 | 
5 | Oc1cc(O)c2c(c1)O[C@H](c1cc(O)c(O)c(O)c1)[C@H](O)C2 [EPIGALLOCATECHIN] |  | inactive | > 1000 | > 1000 |  |  |  | 
6 | CCOc1cccc(-c2cc(C(=O)N/N=C/c3ccccc3O)[nH]n2)c1 |  |  |  | 21.8 |  |  |  | 
7 | O=C(O[C@@H]1Cc2c(O)cc(O)cc2O[C@@H]1c1ccc(O)c(O)c1)c1cc(O)c(O)c(O)c1 [EPICATECHIN GALLATE] |  |  | 10.8 | 0.18 | 1.21 | 25 | 100 | 
8 | O=C(O[C@@H]1Cc2c(O)cc(O)cc2O[C@@H]1c1cc(O)c(O)c(O)c1)c1cc(O)c(O)c(O)c1 [EPIGALOCATECHIN GALLATE] |  |  | 6.44 | 0.25 | 0.72 | 25 | 100 | 300
9 | Oc1cccc(/C=N/NC(=S)N/N=C/c2cccc(O)c2O)c1O |  |  |  | 56.4 |  |  |  | 
10 | O=C(O[C@@H]1Cc2c(O)cc(O)cc2O[C@H]1c1ccc(O)c(O)c1)c1cc(O)c(O)c(O)c1 [(-)-CATECHINGALLATE] |  |  | 6.62 | 0.24 | 1.28 | 25 | 100 | 
11 | Oc1cc(O)c2c(c1)O[C@@H](c1cc(O)c(O)c(O)c1)[C@H](O)C2 [(-)-GALLOCATECHIN] |  | inactive | > 1000 | > 1000 |  |  |  | 
